Source: PubChem BioAssay
In the library only some 2.3% were active in any assay of this set; here they are far more common.
SF-1 act = activators of human nuclear receptor SF-1. Q13285. CHO-K1 Gal4-SF-1 LBD luciferase reporter; % increase over DMSO SF-1-specific signal. activation, % at 10 µM. actives 1.9% (n = 65,000);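 active = activation above the mean activation of all tested compounds plus 3 SD, cut at about 50% in these data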
Target sequence (Q13285 whole entry, looked up, the tested form may be a part): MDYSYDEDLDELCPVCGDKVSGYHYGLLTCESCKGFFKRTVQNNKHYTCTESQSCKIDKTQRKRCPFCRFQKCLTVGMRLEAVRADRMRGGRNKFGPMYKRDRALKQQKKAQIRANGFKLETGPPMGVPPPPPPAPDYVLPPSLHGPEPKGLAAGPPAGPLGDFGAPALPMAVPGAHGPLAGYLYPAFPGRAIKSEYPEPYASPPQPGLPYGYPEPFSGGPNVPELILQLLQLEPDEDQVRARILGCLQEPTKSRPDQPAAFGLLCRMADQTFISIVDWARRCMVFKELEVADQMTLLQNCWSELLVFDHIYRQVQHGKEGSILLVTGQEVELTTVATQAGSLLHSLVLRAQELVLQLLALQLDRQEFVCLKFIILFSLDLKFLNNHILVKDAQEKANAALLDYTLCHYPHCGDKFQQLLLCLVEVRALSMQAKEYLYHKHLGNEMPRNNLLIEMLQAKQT
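material = CHO-K1 cells with Gal4–hSF-1 LBD chimera plus Gal4-driven luciferase | compound = 10 µM single point, 1% DMSO | incubation = 20 h compound exposure at 37 °C after 1 h cell settling | measured by = SteadyLite luciferase luminescence | evaluation = percent activation relative to DMSO median and mock-transfected background | control set = DMSO negative control and −SF1 background wells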
JNK3 inh = blocks human JNK3 kinase activity; AID 746; inhibition, % at 8 µM; actives 0.61% (n = 60,000); P53779; purified JNK3 kinase activity, HTS; in the data active = inhibition above about 17%;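 note: 0% = DMSO and 100% = reference inhibitor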
RORA act = activates the human nuclear receptor RORA. P35398. CHO-K1 Gal4-RORA LBD luciferase reporter, luminescence; percent increase over mock-subtracted basal signal. activation, % at 10 µM. actives 1.5% (n = 65,000). AID 560;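 active = activation above the mean of all tested compounds plus 3 SD, cut at about 49% in these data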;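 note: 0% = DMSO-treated RORA cells and 100% = added signal equal to DMSO minus mock-transfected cells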
Calb biofilm kill = kills Candida albicans biofilms; C. albicans biofilm + clotrimazole, Alamar Blue; inhibition, % at 6 µM; actives 0.14% (n = 85,000);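 active = inhibition above 20%; inactive = inhibition below 20%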;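 note: preformed 24 hr biofilms exposed to compound for 48 hr; 0% = biofilm without compound and 100% = blank killed by clotrimazole plus chlorhexidine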
* marks the source's active call; other numbers are inactive results; x = no result shown.

SMILES | SF-1 act | JNK3 inh | RORA act | Calb biofilm kill
O=C(CSc1ncccc1-c1nc2ccccc2[nH]1)N1CCN(c2ccccc2F)CC1 | -20 | 28* | 13 | 4
O=C1c2ccccc2C(=O)N1CCN1CCc2ccccc21 | 52* | 2 | 37 | 5
Cc1ccccc1-c1nnc(SCc2ccccc2F)o1 | 90* | 1 | 75* | 4
CCCNC(=O)c1ccc(-c2nc3ccccc3s2)s1 | x | x | x | -2
CN(C)c1cccc(C(=O)Nc2cccc(F)c2)c1 | 58* | -11 | 46 | 3
c1ccn2c(SCc3cn4ccsc4n3)nnc2c1 | 71* | 6 | 61* | 8
Cc1cccc(S(=O)(=O)N(CC(=O)Nc2ccccc2C)Cc2ccco2)c1 | x | x | x | 39*
C1CCc2c(nc3nnnn3c2NC2CCCC2)C1 | x | x | x | 3
CCn1c(SCc2nc3ccccc3[nH]2)nnc1-c1ccc(OC)cc1 | x | x | x | 6
O=C(CSc1nnc2ccccn12)c1ccc2c(c1)OCCO2 | 64* | 2 | 51* | 5
O=C(c1cccc2c1-c1ccccc1/C2=N/O)N1CCCCC1 | 2 | 26* | -15 | 3
O=C(Cc1cccs1)Nc1ccc(C(=O)O)cc1 | -6 | -2 | 2 | x
COc1cc(C2NC(=O)NC(C)=C2C(=O)OC2CCCC(C)C2)ccc1O (stereo not given) | 6 | 36* | 16 | 2
COc1ccc(OCc2cccc(C(=O)Nc3cc(C)on3)c2)cc1 | x | x | x | 3
CC(C)c1ccc(NC(=O)Nc2cc3sccc3n2C)cc1 | x | x | x | 11
CCC(=O)Nc1ccc(NC(=O)c2ccco2)c(OC)c1 | 12 | 7 | 45 | 6
CSc1ccc(-c2nnn(Cc3ccccn3)n2)cc1 | 57* | 0 | 56* | 6
CC(=O)CSc1nnc(Cc2ccc3c(c2)OCO3)o1 | x | x | x | 11
O=S(=O)(Nc1nc2ccccc2nc1N1CCN(c2ccccc2F)CC1)c1ccc(Cl)cc1 | x | x | x | 2
CC(=O)Nc1ccc(Nc2nc(C)nc3c2oc2ccccc23)cc1 | 0 | 0 | -3 | 10
CCCCCCC1CCC(C(=O)NC(CCSC)C(=O)NC(C(=O)OC)C(C)C)CC1 (stereo not given) | x | x | x | 37*
O=C(COc1ccc(Cl)cc1Cl)NC1CCSC1=O (stereo not given) | 58* | 1 | 23 | -2
Cc1sc2nc3n(c(=O)c2c1C)Cc1ccccc1-3 | 56* | -5 | 73* | 11
CCOC(=O)c1c(C)sc2c1N(C(C)=O)c1cc(Cl)ccc1S2 | x | x | x | 7
CCCNc1ncnc2c1cnn2-c1ccc(OC)cc1 | 46 | 6 | -4 | 1
SMILES | SF-1 act | JNK3 inh | RORA act | Calb biofilm kill
Cc1cc(C)n2nc(Nc3ccccc3)cc2n1 | 62* | x | 23 | x
O=C(COc1ccc(S(=O)(=O)N2CCCCC2)cc1)NCc1cccnc1 | x | x | x | 3
CC1CCCC(C)N1C(=O)c1cc(-c2ccc(Cl)c(Cl)c2)on1 (stereo not given) | 26 | 3 | 76* | x
CCOc1ccccc1C1CC(=O)NC2=C1C(=O)CCC2 (stereo not given) | 20 | -2 | 11 | 9
CCCc1ccc(OCc2nc(-c3ccc(NC(=O)c4ccco4)cc3)no2)cc1 | 50* | 1 | 44 | -3
COc1ccc(OC)c(S(=O)(=O)Nc2ccc(O)c(Sc3ncn[nH]3)c2)c1 | -13 | -9 | -21 | x
CC1CCCC(C)N1C(=O)CSc1nnc(COc2ccccc2)n1-c1ccccc1 (stereo not given) | x | x | x | 7
CN(C)c1ccc(-c2ccccc2)nn1 | 26 | x | 56* | 5
CN1CCN(S(=O)(=O)c2ccc(Br)s2)CC1 | -24 | -7 | 63* | -3
CCOC(=O)c1n[nH]c2ccccc12 | 14 | 38* | -1 | 5
Nc1c(C(=O)NC2CCCCC2)nsc1C(=O)OCC(=O)NC1CCCCC1 | 0 | 2 | -6 | 10
COc1ccccc1-c1nn2c(-c3ccco3)nnc2s1 | 59* | 1 | 36 | 6
Cc1nn(C(C)C(=O)N2CCCCC2)c(=O)c2c1sc1ccccc12 (stereo not given) | -9 | -6 | -9 | x
COc1ccc(-n2c(Cn3c(=O)sc4ccccc43)nnc2SCC(=O)N2CCCC2)cc1 | -8 | 9 | -4 | 5
CS(=O)(=O)c1ccc2nc(NC(=O)C3COc4ccccc4O3)sc2c1 (stereo not given) | 52* | -6 | 7 | -1
CCOC(=O)c1[nH]cnc1C(=O)Nc1ccccn1 | 9 | 10 | 10 | 11
Cn1c(C(C#N)C(=O)c2ccco2)nc2ccccc21 (stereo not given) | 59* | -5 | 67* | -1
Cc1nc(NC(=O)c2ccccc2)sc1-c1csc(NCc2ccccc2)n1 | x | x | x | 1
Cc1cccc(OCc2nnc(SCc3cc(=O)n4cc(Br)ccc4n3)o2)c1 | -6 | -3 | 4 | 0
Cc1cc(/C=N/Nc2ccc([N+](=O)[O-])cn2)c(C)n1-c1ccccc1 | x | x | x | 25*
Cc1c(C(=O)Nc2ccncc2)sc2nc(-c3ccccc3)cn12 | -15 | 2 | -20 | 3
O=C(c1nn(Cc2ccccc2)c(=O)c2ccccc12)N1CCN(C/C=C/c2ccccc2)CC1 | x | x | x | 5
Cn1c(NCc2c[nH]c3ccccc23)nc2ccccc21 | 78* | 4 | 64* | 5
O=C1COc2ccc(C(=O)c3ccccc3C(=O)NCc3ccccc3)cc2N1 | x | x | x | -4
CCC(CO)Nc1ncnc2c1cnn2-c1ccc(Cl)cc1 (stereo not given) | 35 | 1 | 28 | 5
SMILES | SF-1 act | JNK3 inh | RORA act | Calb biofilm kill
Cc1cccc(-c2c3c(=O)n(C)c(=O)n(C)c3c3cccnn23)c1 | -8 | 5 | -9 | 10
COc1ccc(-c2nc(-c3ccc(Br)o3)no2)cc1OC | 87* | 8 | 60* | x
O=C(O)CCN1C(=O)C2CCCCC2C1=O (stereo not given) | x | x | x | 37*
Cc1ccc(-n2nc(C)c(C3C(C#N)=C(N)OC4=C3C(=O)CC(C)(C)C4)c2Cl)cc1 (stereo not given) | 57* | 3 | 30 | 3
CCCCC1C(C#N)=C(C)NC2=C1C(=O)CC(C)(C)C2 (stereo not given) | x | x | x | 4
Cc1cccc(-n2ncc3c(Nc4ccc(F)cc4)ncnc32)c1 | 74* | 12 | 64* | 10
CCOC(=O)c1cc2cc(OC)ccc2[nH]1 | 73* | -9 | 12 | 7
COC(=O)c1ccccc1NC(=O)COC(=O)CSCC(=O)N1CCOCC1 | -4 | 19* | 0 | 10
CC(=O)c1c(C)[nH]c(C(=O)COC(=O)CN(C)S(=O)(=O)c2ccc(Cl)cc2)c1C | x | x | x | 3
CC(=O)Nc1ccc2c(c1)nc(CN1CCCC1)n2C | x | x | x | 1
O=C(Nc1ccccc1-c1ccccc1)c1ccc(NC(=O)c2ccco2)cc1 | x | x | x | -9
COc1ccc(NC(=O)c2oc3ccccc3c2C)c(OC)c1 | 58* | x | 62* | 10
CN(C)CCNc1ncnc2c1cnn2-c1ccc(Cl)cc1 | 73* | -7 | 43 | 6
COc1ccccc1-c1cc(C(=O)Nc2cccnc2)no1 | 14 | -1 | 20 | x
COC1(OC)N=C(N)C2(C#N)C(c3ccc4c(c3)OCO4)C12C#N (stereo not given) | 4 | 20* | -9 | 5
CC1CCc2c(sc(NC(=O)C(=O)NCc3ccco3)c2C#N)C1 (stereo not given) | x | x | x | -1
COc1cccc(NC(=O)Cn2cnc3sc(C)c(S(=O)(=O)N4CCCCC4)c3c2=O)c1 | x | x | x | 4
